For data set [1], the system named is Cystine. Put plainly: Inhibition of L-cystine crystallization assessed as concentration required to double metastable supersaturation range of L-cystine after 72 hrs by OPA/NBC derivatization based fluorescence assay. An outline of the steps: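 Test solution (5 μL) added to 500 μL supersaturated L-cystine, then held at 25 °C for 72 h and centrifuged (10000 rpm, 4 min). Supernatant diluted 2-fold, reduced with DTT (rt, 10 min), alkylated with iodoacetic acid (rt, 15 min), then derivatized with OPA/NBC (3 min). Fluorescence read at Ex 355/Em 460 nm gives L-cystine concentration. EC2x is the inhibitor concentration doubling the lower-plateau L-cystine level.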

Data set [2] is described as follows: Half life in pH 7.4 phosphate buffered saline at 100 uM at 37 degC by LC-MS/MS analysis. In kind it is physicochemical. Particulars: buffer, pH 7.4, 100 µM. The essentials:
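Compound incubated in pH 7.4 phosphate buffered saline at 37 °C. Disappearance of parent followed over time by LC-MS, and half-life derived from that.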

Data set [3] deals with Cystine. Briefly: Potency index, ratio of L-cystine dimethyl ester concentration to compound concentration required to double metastable supersaturation range of L-cystine. The essentials:
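Ratio is the EC2x of L-cystine dimethyl ester divided by the compound's EC2x. EC2x came from 72 h incubation at 25 °C in supersaturated L-cystine, with supernatant L-cystine measured by OPA/NBC fluorescence.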

Data set [4] is described as follows: Drug level in 129/C57BL6 mouse urine at 29.3 umol/kg, po administered daily through gavage for 1 week measured 4 hrs post last dose by LC-MS/MS analysis. In kind it is ADME, organism-based. As to conditions: read-out: Drug uptake. An outline of the steps: (§1)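 Male mice, wild-type or Slc3a1 knockout, 4–5 per group, dosed by daily oral gavage at 29.3 μmol/kg for 1 week. Urine from each mouse collected individually over the 4 h right after the last dose. Compound in urine quantified by LC-MS/MS; pre-dose urine also tested.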

In data set [5] the test system is Cystine. Briefly: Inhibition of L-cystine stone formation in SLC3A1 knock out 129/C57BL6 mouse model of cystinuria at 29.3 umol/kg, po administered daily through gavage for 4 weeks. The format is functional, organism-based. The essentials: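 Male Slc3a1 knockout mice, groups of six or seven, dosed by daily gavage at 29.3 μmol/kg for 4 weeks. A parallel control group of seven mice received water only. Read-out is the fraction of mice forming stones.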

Data set [6] in a line: Drug level in SLC3A1 knock out 129/C57BL6 mouse urine at 29.3 umol/kg, po administered daily through gavage for 1 week measured 4 hrs post last dose by LC-MS/MS analysis. The format is ADME, organism-based. Particulars: read-out: Drug uptake. The essentials: as §1
In data set [7] the test system is Cystine. Put plainly: Inhibition of hexagonal L-cystine plate crystal growth assessed as induction of plate to rod crystal morphology at 15 to 45 uM after 25 mins by atomic force microscopic analysis.
Data set [8] relates to Cystine. Put plainly: Inhibition of hexagonal L-cystine plate crystal growth assessed as step velocity for crystal growth rate at 15 uM after 25 mins by atomic force microscopic analysis relative to control. An outline of the steps:
(§2)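 In situ AFM of step velocity on {100} steps of hexagonal L-cystine crystals in aqueous 2 mM L-cystine, with additive at 15, 30 or 45 μM. Result expressed as V/V0, where V0 is the velocity measured first without additive; the value is a range.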

The test system of data set [9] is Cystine. Briefly: Inhibition of hexagonal L-cystine plate crystal growth assessed as reduction in crystal mass yield at 15 to 45 uM after 25 mins by atomic force microscopic analysis.
In data set [10] the test system is Cystine. Put plainly: Inhibition of hexagonal L-cystine plate crystal growth assessed as step velocity for crystal growth rate at 45 uM after 25 mins by atomic force microscopic analysis relative to control. An outline of the steps:
as §2

Data set [11] relates to Cystine. Briefly: Inhibition of hexagonal L-cystine plate crystal growth assessed as step velocity for crystal growth rate at 30 uM after 25 mins by atomic force microscopic analysis relative to control. The essentials: as §2

Calls of active or inactive are those of the source. The calls are words filed in the database; no cut-off is given here.

Regarding `CN1CCN(C(=O)[C@@H](N)CSSC[C@H](N)C(=O)N2CCN(C)CC2)CC1.Cl.Cl.Cl.Cl`, the CD in the data set on Cystine [1] stood at 0.26 µM. The same molecule gave a t1/2 in [2] of 19.8 days. The Ratio with Cystine [3] is 24.5; in the data set on Cystine [8] it was 0.52 to 0.66; in the data set on Cystine [10] it was 0.3 to 0.4; in the data set with Cystine [11] it was 0.32 to 0.5. Moreover, the concentration at 4 h in data set [4] stood at 2100 nM; in data set [6], 7590 nM. For the same molecule, the inhibition result in the data set on Cystine [5], in the data set on Cystine [7] and in the data set on Cystine [9] was “Active” each time.
For `COC(=O)[C@@H](N)CSSC[C@H](N)C(=O)OC`, the CD in the data set on Cystine [1] was 6.37 µM. Besides, the t1/2 in [2] was 0.11 days. Further, the inhibition result with Cystine [7] and in the data set with Cystine [9] was “Active” throughout. The values for the Ratio in the data set on Cystine [8], in the data set on Cystine [10] and in the data set on Cystine [11] were 0.4 to 0.65, 0.21 to 0.48 and 0.27 to 0.54, respectively.
Consider `Cl.Cl.N[C@@H](CSSC[C@H](N)C(=O)N1CCOCC1)C(=O)N1CCOCC1`, for which, in the data set with Cystine [1], the CD is 0.86 µM. This molecule registered a t1/2 in data set [2] of 46.2 days. The Ratio was 7.4 in the data set on Cystine [3], 0.44 to 0.65 in the data set with Cystine [8], 0.29 to 0.53 in the data set with Cystine [10] and 0.34 to 0.58 with Cystine [11]. In addition, the inhibition result in the data set with Cystine [5] was “inactive”. Besides, the concentration at 4 h in [6] came out at 2090 nM. For the same molecule, the inhibition result in the data set with Cystine [7] and in the data set on Cystine [9] was “Active” throughout.

Values taken from ChEMBL document CHEMBL4425150, “l-Cystine Diamides as l-Cystine Crystallization Inhibitors for Cystinuria” (J Med Chem, 2016).
